From PubChem BioAssay
In the library only some 2.1% were active in any assay of this set; here they are far more common.
TLR4 MyD88 comp: blocks binding of human TLR4 to MyD88 | O00206+Q99836 | HeLa CL3-4 TLR4/MyD88 BLA complementation, FRET ratio | inhibition, % at 8.4 µM | 200,000 compounds, 0.18% hits; in the data active = inhibition above about 25%
MIN6 prolif-1: inducers of beta-cell replication in MIN6 cells; proliferation, % at 10 µM; AID 2380; MIN6 cells proliferation, ATPlite luminescence, 48 h; cells starved in 0.2% serum; 100% = growth in 10% serum; 330,000 compounds, 0.29% hits;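 active = compounds whose signal lies at least 3.5 SD above the mean of all wells on their plate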
NOD2 RIPK2 PPI: NOD2-RIPK2 protein interaction inhibition; CHO BLA complementation NOD2-RIPK2, CCF4 ratio; inhibition, % at 4.98 µM; 360,000 compounds, 0.38% hits; O43353; AID 624267; in the data active = inhibition above about 21%
MC4R barr agon: agonists of human melanocortin 4 receptor (MC4R) beta-arrestin. U2OS MC4R beta-arrestin complementation, luminescence; percent of melanotan II response, DMSO zero. 360,000 compounds, 0.98% hits. P32245. activation, % at 8.9 µM;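 active = activation above a per-plate cutoff, the mean activation of sample wells on that plate plus 3 SD, cut at about 8% in these data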
TLR9-MyD88 block: blocks human TLR9 binding to MyD88 | Q9NR96+Q99836 | CHO BLA complementation TLR9-MyD88, CCF4 FRET ratio | inhibition, % at 4.98 µM | 340,000 compounds, 0.21% hits | AID 504734;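 active = inhibition above the mean over all tested compounds plus 3 SD, cut at about 21% in these data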
MC4R antag cAMP: blocks human MC4R cAMP signaling | AID 540295 | inhibition, % at 6.5 µM | P32245 | 360,000 compounds, 0.48% hits | MC4R-expressing cells, MTII-stimulated cAMP, LANCE TR-FRET;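 active = inhibition above its plate's cutoff, the mean of tested wells on that plate plus 3 SD, cut at about 29% in these data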
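material = U2OS cells stably expressing human melanocortin 4 receptor (MC4R) | also added = Melanotan II challenge | dosing = single nominal compound dose of 6.5 µM | detection = TR-FRET with Eu-cAMP and labeled anti-cAMP, 671 nm | replication = singlicate | timing = compound 30 min, challenge 1 h, detection 1 h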
MIN6 prolif-2: MIN6 beta-cell replication induction, confirmed; shares compounds with MIN6 prolif-1; MIN6 beta-cell proliferation, ATPlite luminescence, 48 h; cells kept in 0.2% serum; scaled between 0.2% and 10% serum; proliferation increase, % at 50 µM; 920 tested, under 10 active; AID 463095;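 active = proliferation increase above 40% at any of the four tested concentrations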
Hits are given with their value.

CCOC(=O)c1cc2c(c(-c3cccc(-c4cc5ccccc5o4)c3)n1)[C@@H](CCO)N(S(=O)C(C)(C)C)C2 (some centres undefined) was read as NOD2 RIPK2 PPI inactive.
Screening CN(C)CCCN(C(=O)CCc1ccccc1)c1nc2c(F)cccc2s1 returned TLR4 MyD88 comp inactive, MIN6 prolif-1 inactive, NOD2 RIPK2 PPI inactive, MC4R barr agon inactive, TLR9-MyD88 block inactive and MC4R antag cAMP inactive.
For COc1ccc(-c2nc(C#N)c(NCc3ccccc3Cl)o2)cc1 the results were TLR4 MyD88 comp inactive, MIN6 prolif-1 inactive, NOD2 RIPK2 PPI inactive, MC4R barr agon inactive, TLR9-MyD88 block inactive and MC4R antag cAMP inactive.
O=C(O)CNC(=S)N(Cc1ccc(F)cc1)C1CCCCC1 was read as TLR4 MyD88 comp inactive, MIN6 prolif-1 8.2, NOD2 RIPK2 PPI inactive, MC4R barr agon inactive, TLR9-MyD88 block inactive, MC4R antag cAMP inactive and MIN6 prolif-2 inactive.
Screening CCOC(=O)C1C(=O)CC(C)(O)C(C(=O)OCC)C1c1ccc(N(CC)CC)cc1 (centres undefined) returned TLR4 MyD88 comp inactive, MIN6 prolif-1 5.1, NOD2 RIPK2 PPI inactive, MC4R barr agon inactive, TLR9-MyD88 block inactive, MC4R antag cAMP inactive and MIN6 prolif-2 inactive.
For CN(Cc1ccccc1)C(=O)[C@@H]1CCCN1C(=O)[C@@H]1CCCN1C(=O)c1cccs1 the results were NOD2 RIPK2 PPI inactive.
For O=C(Nc1ccccc1F)NC1CCCc2ccccc21 (centres undefined) the results were MIN6 prolif-1 7.2, NOD2 RIPK2 PPI inactive, MC4R barr agon inactive, TLR9-MyD88 block inactive, MC4R antag cAMP inactive and MIN6 prolif-2 inactive.
Screening COc1ccc(S(=O)(=O)Cc2ccc(C(=O)NCCc3cc(OC)ccc3OC)o2)cc1 returned TLR4 MyD88 comp inactive, MIN6 prolif-1 7.5, NOD2 RIPK2 PPI inactive, MC4R barr agon inactive, TLR9-MyD88 block inactive, MC4R antag cAMP inactive and MIN6 prolif-2 inactive.
For Nc1nc(N)nc(-c2cc(F)ccc2O)n1 the results were MIN6 prolif-1 13.5, NOD2 RIPK2 PPI inactive, MC4R barr agon inactive, TLR9-MyD88 block inactive, MC4R antag cAMP inactive and MIN6 prolif-2 inactive.
`Cc1coc2cc3oc(=O)cc(C)c3cc12` gave TLR4 MyD88 comp inactive, MIN6 prolif-1 7.3, NOD2 RIPK2 PPI inactive, MC4R barr agon inactive, TLR9-MyD88 block inactive, MC4R antag cAMP inactive and MIN6 prolif-2 inactive.
For CN(C)c1ccc(C(=S)N2CCOCC2)cc1 the results were TLR4 MyD88 comp inactive, MIN6 prolif-1 9.0, NOD2 RIPK2 PPI inactive, MC4R barr agon inactive, TLR9-MyD88 block inactive, MC4R antag cAMP inactive and MIN6 prolif-2 inactive.
`O=C(Cn1cc2c(n1)CCCCC2)NCc1ccccn1` gave MIN6 prolif-1 11.6, NOD2 RIPK2 PPI inactive, MC4R barr agon inactive, TLR9-MyD88 block inactive, MC4R antag cAMP inactive and MIN6 prolif-2 inactive.
`CCOC(=O)c1c(C)[nH]c(C)c1C(=O)COC(=O)/C=C/c1ccccc1[N+](=O)[O-]` gave MIN6 prolif-1 9.1, NOD2 RIPK2 PPI inactive, MC4R barr agon inactive, TLR9-MyD88 block inactive, MC4R antag cAMP inactive and MIN6 prolif-2 inactive.
For CC(=O)c1cccc(N2C(=NC(=O)C3CCCCC3)SC3CS(=O)(=O)CC32)c1 (centres undefined) the results were MIN6 prolif-1 inactive, NOD2 RIPK2 PPI inactive, MC4R barr agon inactive, TLR9-MyD88 block inactive and MC4R antag cAMP inactive.
Screening COc1cc2[nH]c(=O)n(CCCCCC(=O)NC3CCCC3)c(=O)c2cc1OC returned MIN6 prolif-1 5.7, NOD2 RIPK2 PPI inactive, MC4R barr agon inactive, TLR9-MyD88 block inactive, MC4R antag cAMP inactive and MIN6 prolif-2 inactive.
`CCN(CC(=O)Nc1ccc(NC(C)=O)cc1)C(=O)CC1OC(=O)c2ccccc21` (centres undefined) gave MIN6 prolif-1 inactive, NOD2 RIPK2 PPI inactive, MC4R barr agon inactive, TLR9-MyD88 block inactive and MC4R antag cAMP inactive.
`COc1cc(NC(=O)c2ccno2)cc(C(=O)Nc2cccc(C(F)(F)F)c2)c1` gave MIN6 prolif-1 inactive, NOD2 RIPK2 PPI inactive, MC4R barr agon inactive, TLR9-MyD88 block inactive and MC4R antag cAMP inactive.
O=C(NCC(=O)N1CCCC(C(F)(F)F)C1)c1ccco1 (centres undefined) was read as MIN6 prolif-1 12.0, NOD2 RIPK2 PPI inactive, MC4R barr agon inactive, TLR9-MyD88 block inactive, MC4R antag cAMP inactive and MIN6 prolif-2 inactive.
For CN(C)S(=O)(=O)c1ccc(NC=O)cc1 the results were TLR4 MyD88 comp inactive, MIN6 prolif-1 inactive, NOD2 RIPK2 PPI inactive, MC4R barr agon inactive, TLR9-MyD88 block inactive and MC4R antag cAMP inactive.
For COc1ccc(CCNC(=O)C2(C)CCC(=O)N2Cc2ccc3c(c2)OCO3)cc1OC (centres undefined) the results were TLR4 MyD88 comp inactive, MIN6 prolif-1 inactive, NOD2 RIPK2 PPI inactive, MC4R barr agon inactive, TLR9-MyD88 block inactive and MC4R antag cAMP inactive.
CC1=NN(C(C#N)c2c(C)nn(Cc3ccccc3)c2C)C(C)(C)C1 (centres undefined) was read as TLR4 MyD88 comp inactive, MIN6 prolif-1 inactive, NOD2 RIPK2 PPI inactive, MC4R barr agon inactive, TLR9-MyD88 block inactive and MC4R antag cAMP inactive.
CC(C)CCNC(=O)CN1N=C(c2ccc(Cl)cc2)CCC1=O was read as MIN6 prolif-1 7.3, NOD2 RIPK2 PPI inactive, MC4R barr agon inactive, TLR9-MyD88 block inactive, MC4R antag cAMP inactive and MIN6 prolif-2 inactive.
Screening CN1CCN(CCCNC(=O)c2ccc(/C=C3\Sc4ccccc4N(Cc4ccc(F)cc4)C3=O)cc2)CC1 returned TLR4 MyD88 comp inactive, NOD2 RIPK2 PPI inactive, MC4R barr agon inactive, TLR9-MyD88 block inactive and MC4R antag cAMP inactive.
Screening COc1cccc(C(=O)/C=C2\NCCc3cc(OC)c(OC)cc32)c1 returned MIN6 prolif-1 15.6, NOD2 RIPK2 PPI inactive, MC4R barr agon inactive, TLR9-MyD88 block inactive, MC4R antag cAMP inactive and MIN6 prolif-2 inactive.
For CCC(NC(C)C)C(O)c1ccc(O)c2[nH]c(=O)ccc12 (centres undefined) the results were TLR4 MyD88 comp inactive, MIN6 prolif-1 19.0, NOD2 RIPK2 PPI inactive, MC4R barr agon inactive, TLR9-MyD88 block inactive, MC4R antag cAMP inactive and MIN6 prolif-2 inactive.
Screening COc1ccc(NC(=O)CSc2nc3ccc(OC)cc3[nH]2)cc1 returned MIN6 prolif-1 inactive, NOD2 RIPK2 PPI inactive, MC4R barr agon inactive, TLR9-MyD88 block inactive and MC4R antag cAMP inactive.
For CCOc1ccc(C(=O)N2CCC3(CC2)NCCc2[nH]cnc23)cc1 the results were MIN6 prolif-1 inactive, NOD2 RIPK2 PPI inactive, MC4R barr agon inactive, TLR9-MyD88 block inactive and MC4R antag cAMP inactive.
Screening CCN(C(=O)c1cc2c(=O)n3ccccc3nc2s1)C1CCCCC1 returned MIN6 prolif-1 6.9, NOD2 RIPK2 PPI inactive, MC4R barr agon inactive, TLR9-MyD88 block inactive, MC4R antag cAMP inactive and MIN6 prolif-2 inactive.
Screening CCOc1ccccc1NC(=O)N1CCC(NC(=O)c2ccccc2C)CC1 returned TLR4 MyD88 comp inactive, MIN6 prolif-1 7.8, NOD2 RIPK2 PPI inactive, MC4R barr agon inactive, TLR9-MyD88 block inactive, MC4R antag cAMP inactive and MIN6 prolif-2 inactive.
